Results as given in ChEMBL document CHEMBL1122582, “Pyridonecarboxylic acids as antibacterial agents. 2. Synthesis and structure-activity relationships of 1,6,7-trisubstituted 1,4-dihydro-4-oxo-1,8-naphthyridine-3-carboxylic acids, including enoxacin, a new antibacterial agent” (J Med Chem, 1984).
≈ marks a conversion by molar mass, not a printed value.

How the values were obtained:
Assay type in all cases: functional
Staphylococcus aureus [1] = assay: Antibacterial activity against Staphylococcus aureus 209PJC-1
In short: (§1)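 Twofold agar dilution on Mueller-Hinton agar (pH 7.4). Inocula of approximately 10⁶ colony-forming units; growth read after 20-h incubation at 37 °C. MIC is given in micrograms per milliliter.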

Pseudomonas aeruginosa [2] = assay: Antibacterial activity against Pseudomonas aeruginosa Tsuchijima; in short: as §1
Escherichia coli [3] = assay: Antibacterial activity against Escherichia coli NIHJ JC-2; in short: as §1
Escherichia coli [4] = assay: Median effective dose against Escherichia coli P-5101 causing systemic infections.
In short: (§2)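 Male Std-ddY mice (20 ± 2 g), groups of 10 or more, infected ip with E. coli P-5101 (9×10^6 cells). Compounds were suspended in 0.2% sodium carboxymethylcellulose and dosed orally at 0 and 6 h postinfection. Survival was scored after 1 week and the ED50 derived in mg/kg.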

Pseudomonas aeruginosa [5] = assay: Median effective dose against Pseudomonas aeruginosa 12 causing systemic infections
In short: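 Male Std-ddY mice (20 ± 2 g), groups of 10 or more, infected ip with P. aeruginosa 12 (4×10^3 cells). Compounds were suspended in 0.2% sodium carboxymethylcellulose and given orally at 0 and 6 h postinfection. Survival was scored after 1 week and the ED50 derived in mg/kg.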

Staphylococcus aureus [6] = assay: Median effective dose against Staphylococcus aureus 50774 causing systemic infections
In short: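 Systemic infection given iv with S. aureus 50774 (5×10^8 cells) to male Std-ddY mice (20 ± 2 g), 10 or more per group. Oral dosing of compound suspended in 0.2% sodium carboxymethylcellulose at 0 and 6 h postinfection. ED50 in mg/kg from survival scored after 2 weeks.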

Escherichia coli [7] = assay: Median effective dose against Escherichia coli P-5101 causing systemic infections; in short: as §2

Compound	MIC (Staphylococcus aureus [1]) [µg/mL]	MIC (Pseudomonas aeruginosa [2]) [µg/mL]	MIC (Escherichia coli [3]) [µg/mL]	ED50 (Escherichia coli [4]) [mg/kg]	ED50 (Pseudomonas aeruginosa [5]) [mg/kg]	ED50 (Staphylococcus aureus [6]) [mg/kg]	ED50 (Escherichia coli [7]) [mg/kg]
CCn1cc(C(=O)O)c(=O)c2cc([N+](=O)[O-])c(N3CCNCC3)nc21	6.25 (≈ 18 µM)	25 (≈ 72 µM)	6.25 (≈ 18 µM)	–	–	–	–
CCn1cc(C(=O)O)c(=O)c2cc(F)c(N)nc21	> 100	50 (≈ 199 µM)	1.56 (≈ 6.21 µM)	–	–	–	–
CCCCN1CCN(c2nc3c(cc2F)c(=O)c(C(=O)O)cn3CC)CC1	3.13 (≈ 8.31 µM)	25 (≈ 66.4 µM)	3.13 (≈ 8.31 µM)	–	–	–	–
CCn1cc(C(=O)O)c(=O)c2cc(C#N)c(N3CCNCC3)nc21	6.25 (≈ 19.1 µM)	6.25 (≈ 19.1 µM)	1.56 (≈ 4.77 µM)	–	–	–	–
CCn1cc(C(=O)O)c(=O)c2cc(N)c(N3CCCC3)nc21	> 100	> 100	> 100	–	–	–	–
CCn1cc(C(=O)O)c(=O)c2cc(F)c(N3CCSCC3)nc21	1.56 (≈ 4.62 µM)	12.5 (≈ 37.1 µM)	3.13 (≈ 9.28 µM)	–	–	–	–
CCn1cc(C(=O)O)c(=O)c2cc(F)c(N3CCN(C(C)=O)CC3)nc21	3.13 (≈ 8.64 µM)	50 (≈ 138 µM)	3.13 (≈ 8.64 µM)	–	–	–	–
CCn1cc(C(=O)O)c(=O)c2cc(F)c(N3CCCCCCC3)nc21	12.5 (≈ 36 µM)	> 100	25 (≈ 72 µM)	–	–	–	–
CN1CCN(c2nc3c(cc2F)c(=O)c(C(=O)O)cn3CCF)CC1	0.78 (≈ 2.21 µM)	1.56 (≈ 4.43 µM)	0.2 (≈ 0.568 µM)	–	–	–	–
C=Cn1cc(C(=O)O)c(=O)c2cc(F)c(N3CCN(C)CC3)nc21	3.13 (≈ 9.42 µM)	0.78 (≈ 2.35 µM)	0.2 (≈ 0.602 µM)	1.1	3.7	10.5	–
CCn1cc(C(=O)O)c(=O)c2cc(Cl)c(N3CCN(C)CC3)nc21	6.25 (≈ 17.8 µM)	12.5 (≈ 35.6 µM)	1.56 (≈ 4.45 µM)	–	–	–	–
CCn1cc(C(=O)O)c(=O)c2ccc(N3CCCC3)nc21	12.5 (≈ 43.5 µM)	> 100	25 (≈ 87 µM)	–	–	–	–
CCn1cc(C(=O)O)c(=O)c2cc(C#N)c(N3CCCC3)nc21	3.13 (≈ 10 µM)	25 (≈ 80 µM)	12.5 (≈ 40 µM)	–	–	–	–
CCn1cc(C(=O)O)c(=O)c2cc(N)c(N3CCN(C)CC3)nc21	25 (≈ 75.4 µM)	12.5 (≈ 37.7 µM)	1.56 (≈ 4.71 µM)	–	–	–	–
CCn1cc(C(=O)O)c(=O)c2cc(F)c(N3CCCNCC3)nc21	1.56 (≈ 4.67 µM)	1.56 (≈ 4.67 µM)	0.78 (≈ 2.33 µM)	–	–	–	–
CCn1cc(C(=O)O)c(=O)c2cc(F)c(N3CCNC(=O)C3)nc21	6.25 (≈ 18.7 µM)	12.5 (≈ 37.4 µM)	0.78 (≈ 2.33 µM)	–	–	–	–
CCn1cc(C(=O)O)c(=O)c2cc([N+](=O)[O-])c(N3CCCC3)nc21	25 (≈ 75.2 µM)	> 100	100 (≈ 301 µM)	–	–	–	–
CCn1cc(C(=O)O)c(=O)c2cc(F)c(N3CCOCC3)nc21	1.56 (≈ 4.86 µM)	6.25 (≈ 19.5 µM)	3.13 (≈ 9.74 µM)	–	–	–	–
CCn1cc(C(=O)O)c(=O)c2cc(C#N)c(N3CCN(C)CC3)nc21	12.5 (≈ 36.6 µM)	12.5 (≈ 36.6 µM)	1.56 (≈ 4.57 µM)	–	–	–	–

Compound	MIC (Staphylococcus aureus [1]) [µg/mL]	MIC (Pseudomonas aeruginosa [2]) [µg/mL]	MIC (Escherichia coli [3]) [µg/mL]	ED50 (Escherichia coli [4]) [mg/kg]	ED50 (Pseudomonas aeruginosa [5]) [mg/kg]	ED50 (Staphylococcus aureus [6]) [mg/kg]	ED50 (Escherichia coli [7]) [mg/kg]
CCn1cc(C(=O)O)c(=O)c2cc(F)c(N3CCN(Cc4ccccc4)CC3)nc21	0.78 (≈ 1.9 µM)	12.5 (≈ 30.5 µM)	6.25 (≈ 15.2 µM)	–	–	–	–
CCn1cc(C(=O)O)c(=O)c2cc([N+](=O)[O-])c(N3CCN(C)CC3)nc21	12.5 (≈ 34.6 µM)	50 (≈ 138 µM)	3.13 (≈ 8.66 µM)	–	–	–	–
CCC(C)N1CCN(c2nc3c(cc2F)c(=O)c(C(=O)O)cn3CC)CC1 (configuration not stated)	1.56 (≈ 4.14 µM)	25 (≈ 66.4 µM)	3.13 (≈ 8.31 µM)	–	–	–	–
CCn1cc(C(=O)O)c(=O)c2cc(F)c(N3CCCCC3)nc21	0.78 (≈ 2.44 µM)	12.5 (≈ 39.1 µM)	6.25 (≈ 19.6 µM)	–	–	–	–
CCn1cc(C(=O)O)c(=O)c2ccc(C)nc21 [NALIDIXIC ACID]	–	50 (≈ 215 µM)	1.56 (≈ 6.72 µM)	–	–	–	–
CCn1cc(C(=O)O)c(=O)c2cc(N)c(N3CCNCC3)nc21	> 100	6.25 (≈ 19.7 µM)	3.13 (≈ 9.86 µM)	–	–	–	–
CCn1cc(C(=O)O)c(=O)c2cc(F)c(N3CCN(c4ccccc4)CC3)nc21	6.25 (≈ 15.8 µM)	> 100	12.5 (≈ 31.5 µM)	–	–	–	–
CCn1cc(C(=O)O)c(=O)c2cc(F)c(N3CCCCCC3)nc21	3.13 (≈ 9.39 µM)	50 (≈ 150 µM)	6.25 (≈ 18.7 µM)	–	–	–	–
CCN1CCN(c2nc3c(cc2F)c(=O)c(C(=O)O)cn3CC)CC1	0.78 (≈ 2.24 µM)	3.13 (≈ 8.98 µM)	0.78 (≈ 2.24 µM)	–	–	–	–
CCn1cc(C(=O)O)c(=O)c2cnc(N3CCNCC3)nc21 [PIPEMIDIC ACID]	6.25 (≈ 20.6 µM)	6.25 (≈ 20.6 µM)	–	–	70.8	–	12.8
CCn1cc(C(=O)O)c(=O)c2ccc(N3CCN(C)CC3)nc21	25 (≈ 79 µM)	25 (≈ 79 µM)	6.25 (≈ 19.8 µM)	–	–	–	–
CCn1cc(C(=O)O)c(=O)c2cc(F)c(N3CCN(C=O)CC3)nc21	3.13 (≈ 8.99 µM)	12.5 (≈ 35.9 µM)	1.56 (≈ 4.48 µM)	–	–	–	–
O=C(O)c1cn(C(F)F)c2nc(N3CCNCC3)c(F)cc2c1=O	6.25 (≈ 18.3 µM)	6.25 (≈ 18.3 µM)	0.78 (≈ 2.28 µM)	–	–	–	–
CCn1cc(C(=O)O)c(=O)c2cc(F)c(N3CCNCC3)nc21 [ENOXACIN]	0.78 (≈ 2.44 µM)	0.78 (≈ 2.44 µM)	0.2 (≈ 0.624 µM)	–	–	–	–
CCn1cc(C(=O)O)c(=O)c2cc(F)c(N3CCCC3)nc21	0.39 (≈ 1.28 µM)	3.13 (≈ 10.3 µM)	1.56 (≈ 5.11 µM)	–	–	–	–
CCn1cc(C(=O)O)c(=O)c2cc(Cl)c(N3CCCC3)nc21	12.5 (≈ 38.8 µM)	> 100	> 100	–	–	–	–
O=C(O)c1cn(CCF)c2nc(N3CCNCC3)c(F)cc2c1=O	0.39 (≈ 1.15 µM)	0.78 (≈ 2.31 µM)	0.2 (≈ 0.591 µM)	–	–	–	–
CCCN1CCN(c2nc3c(cc2F)c(=O)c(C(=O)O)cn3CC)CC1	1.56 (≈ 4.3 µM)	12.5 (≈ 34.5 µM)	1.56 (≈ 4.3 µM)	–	–	–	–
CCn1cc(C(=O)O)c(=O)c2cc(F)c(NCCN)nc21	25 (≈ 85 µM)	50 (≈ 170 µM)	6.25 (≈ 21.2 µM)	–	–	–	–
